Laboratory results published in ChEMBL document CHEMBL4014298, “Discovery of a series of 8-(1-phenylpyrrolidin-2-yl)-6-carboxamide-2-morpholino-4H-chromen-4-one as PI3Kβ/δ inhibitors for the treatment of PTEN-deficient tumours” (Bioorg Med Chem Lett, 2017).

How the values were obtained:
[1] = Lipophilicity, log D of the compound at pH 7.4; details: buffer
[2] = molecular target: T1, Phosphatidylinositol 4,5-bisphosphate 3-kinase catalytic subunit beta isoform (Homo sapiens, UniProt P42338); assay: Inhibition of PI3Kbeta in PTEN-deficient human MDA-MB-468 cells assessed as decrease in AKT phosphorylation at Ser473 measured after 2 hrs
[3] = Inhibition of PI3Kalpha mutant in human BT474 cells assessed as decrease in AKT phosphorylation at Thr308 after 2 hrs; assay type: cell-based; details: BT-474, 2 h
[4] = Intrinsic clearance in human hepatocytes assessed per million cells; assay type: ADME, cell-based, Hepatocyte; details: read-out: CLH
[5] = Apparent permeability across apical to basolateral side in human Caco2 cells; details: Caco-2
[6] = AUC in mouse at 30 umol/kg, po; assay type: ADME; details: in vivo
[7] = molecular target: Phosphatidylinositol 4,5-bisphosphate 3-kinase catalytic subunit alpha isoform (Homo sapiens, UniProt P42336); assay: Inhibition of recombinant human PI3Kalpha using PIP2 as substrate preincubated for 20 mins followed by substrate addition measured after 80 mins in presence of ATP by Kinase Glo luminescence assay
[8] = molecular target: T1, Phosphatidylinositol 4,5-bisphosphate 3-kinase catalytic subunit beta isoform; assay: Inhibition of recombinant human PI3Kbeta using PIP2 as substrate preincubated for 20 mins followed by substrate addition measured after 80 mins in presence of ATP by Kinase Glo luminescence assay
[9] = molecular target: Phosphatidylinositol 4,5-bisphosphate 3-kinase catalytic subunit gamma isoform (Homo sapiens, UniProt P48736); assay: Inhibition of recombinant human PI3Kgamma using PIP2 as substrate preincubated for 20 mins followed by substrate addition measured after 80 mins in presence of ATP by Kinase Glo luminescence assay
Summary of the method: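 Enzyme IC50 against PI3Kγ, single determination (n=1).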

[10] = molecular target: T2, Phosphatidylinositol 4,5-bisphosphate 3-kinase catalytic subunit delta isoform (Homo sapiens, UniProt O00329); assay: Inhibition of recombinant human PI3Kdelta using PIP2 as substrate preincubated for 20 mins followed by substrate addition measured after 80 mins in presence of ATP by Kinase Glo luminescence assay
T2 sequence (O00329 whole entry): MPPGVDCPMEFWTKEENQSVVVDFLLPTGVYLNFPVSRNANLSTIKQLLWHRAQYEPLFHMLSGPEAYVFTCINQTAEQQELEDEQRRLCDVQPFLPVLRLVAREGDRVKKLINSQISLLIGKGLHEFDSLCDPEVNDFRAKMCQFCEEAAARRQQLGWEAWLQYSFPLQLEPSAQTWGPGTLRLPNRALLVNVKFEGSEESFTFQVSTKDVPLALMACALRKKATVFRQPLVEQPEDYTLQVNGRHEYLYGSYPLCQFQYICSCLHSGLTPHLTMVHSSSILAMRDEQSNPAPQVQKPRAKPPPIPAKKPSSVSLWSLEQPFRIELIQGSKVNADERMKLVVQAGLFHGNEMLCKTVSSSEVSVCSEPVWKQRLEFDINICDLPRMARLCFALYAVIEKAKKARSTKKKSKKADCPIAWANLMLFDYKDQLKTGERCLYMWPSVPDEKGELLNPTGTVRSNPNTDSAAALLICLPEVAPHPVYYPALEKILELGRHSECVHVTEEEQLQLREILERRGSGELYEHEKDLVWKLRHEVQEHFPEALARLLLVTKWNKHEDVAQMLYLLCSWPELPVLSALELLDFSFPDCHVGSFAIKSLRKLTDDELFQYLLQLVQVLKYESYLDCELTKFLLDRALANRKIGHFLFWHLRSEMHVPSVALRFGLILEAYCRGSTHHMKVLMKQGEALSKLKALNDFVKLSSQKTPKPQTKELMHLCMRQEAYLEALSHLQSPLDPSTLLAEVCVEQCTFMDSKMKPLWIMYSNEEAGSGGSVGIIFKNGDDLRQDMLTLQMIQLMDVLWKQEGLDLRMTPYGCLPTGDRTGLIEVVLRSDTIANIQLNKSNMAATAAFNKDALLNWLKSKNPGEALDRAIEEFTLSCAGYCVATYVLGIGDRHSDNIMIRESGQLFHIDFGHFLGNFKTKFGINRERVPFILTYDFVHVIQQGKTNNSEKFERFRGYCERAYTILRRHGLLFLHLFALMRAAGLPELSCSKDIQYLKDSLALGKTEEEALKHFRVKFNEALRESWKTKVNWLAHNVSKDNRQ

[11] = Clearance in mouse blood at 5 umol/kg, iv or 30 umol/kg, po; assay type: ADME, organism-based
[12] = Volume of distribution at steady state in mouse blood at 5 umol/kg, iv or 30 umol/kg, po; assay type: ADME, organism-based; details: read-out: Vdss
[13] = Oral bioavailability in mouse blood at 30 umol/kg; assay type: ADME, organism-based
[14] = Fraction unbound in human plasma; assay type: ADME, cell-free
Summary of the method: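 Plasma protein binding in mouse, dog or human plasma, reported as fraction unbound (%).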

[15] = Intrinsic clearance in mouse hepatocytes assessed per million cells; assay type: ADME, cell-based, Hepatocyte; details: read-out: CLH
Summary of the method: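 Intrinsic clearance measured in mouse or dog hepatocytes, expressed as CL_int in […].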

Homo sapiens = species: Homo sapiens; assay: Selectivity ratio of IC50 for PI3Kalpha mutant in human BT474 cells to IC50 for PI3Kbeta in PTEN-deficient human MDA-MB-468 cells; assay type: cell-based
Summary of the method: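 Ratio of two cellular IC50s. PI3Kα IC50 is from inhibition of AKT Thr308 phosphorylation in PIK3CA-mutant human breast ductal carcinoma BT474 cells. PI3Kβ IC50 is from inhibition of AKT Ser473 phosphorylation in PTEN-null breast adenocarcinoma MDA-MB-468 cells.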

T1 sequence (P42338 whole entry, canonical isoform): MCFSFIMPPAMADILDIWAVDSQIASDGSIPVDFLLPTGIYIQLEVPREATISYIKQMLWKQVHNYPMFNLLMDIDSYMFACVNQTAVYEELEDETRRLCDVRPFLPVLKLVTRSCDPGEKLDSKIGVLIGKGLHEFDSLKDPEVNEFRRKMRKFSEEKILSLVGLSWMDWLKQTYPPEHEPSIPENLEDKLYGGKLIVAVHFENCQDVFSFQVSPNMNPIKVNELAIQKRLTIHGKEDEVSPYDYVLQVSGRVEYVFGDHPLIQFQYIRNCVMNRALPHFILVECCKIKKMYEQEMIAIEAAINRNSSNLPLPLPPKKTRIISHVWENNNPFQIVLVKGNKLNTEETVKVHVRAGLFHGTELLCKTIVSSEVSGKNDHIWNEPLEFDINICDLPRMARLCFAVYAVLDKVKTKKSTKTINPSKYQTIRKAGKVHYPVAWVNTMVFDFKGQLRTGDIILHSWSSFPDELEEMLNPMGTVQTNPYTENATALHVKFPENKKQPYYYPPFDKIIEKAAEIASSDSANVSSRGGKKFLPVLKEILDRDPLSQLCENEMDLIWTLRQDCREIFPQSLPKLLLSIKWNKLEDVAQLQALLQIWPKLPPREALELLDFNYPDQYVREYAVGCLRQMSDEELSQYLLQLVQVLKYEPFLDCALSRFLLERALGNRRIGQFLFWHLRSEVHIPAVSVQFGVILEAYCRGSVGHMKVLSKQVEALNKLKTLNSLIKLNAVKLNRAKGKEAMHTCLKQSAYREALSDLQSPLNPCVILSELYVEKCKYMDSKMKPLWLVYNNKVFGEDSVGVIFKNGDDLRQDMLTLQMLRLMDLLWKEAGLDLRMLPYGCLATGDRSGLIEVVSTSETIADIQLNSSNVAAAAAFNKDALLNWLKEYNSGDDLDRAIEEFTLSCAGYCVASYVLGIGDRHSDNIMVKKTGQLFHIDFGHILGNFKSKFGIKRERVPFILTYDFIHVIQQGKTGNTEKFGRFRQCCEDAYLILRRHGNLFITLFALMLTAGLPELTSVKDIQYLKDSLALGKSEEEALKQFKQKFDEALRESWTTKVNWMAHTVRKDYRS
Phosphatidylinositol 4,5-bisphosphate 3-kinase catalytic subunit gamma isoform, sequence (P48736 whole entry, canonical isoform): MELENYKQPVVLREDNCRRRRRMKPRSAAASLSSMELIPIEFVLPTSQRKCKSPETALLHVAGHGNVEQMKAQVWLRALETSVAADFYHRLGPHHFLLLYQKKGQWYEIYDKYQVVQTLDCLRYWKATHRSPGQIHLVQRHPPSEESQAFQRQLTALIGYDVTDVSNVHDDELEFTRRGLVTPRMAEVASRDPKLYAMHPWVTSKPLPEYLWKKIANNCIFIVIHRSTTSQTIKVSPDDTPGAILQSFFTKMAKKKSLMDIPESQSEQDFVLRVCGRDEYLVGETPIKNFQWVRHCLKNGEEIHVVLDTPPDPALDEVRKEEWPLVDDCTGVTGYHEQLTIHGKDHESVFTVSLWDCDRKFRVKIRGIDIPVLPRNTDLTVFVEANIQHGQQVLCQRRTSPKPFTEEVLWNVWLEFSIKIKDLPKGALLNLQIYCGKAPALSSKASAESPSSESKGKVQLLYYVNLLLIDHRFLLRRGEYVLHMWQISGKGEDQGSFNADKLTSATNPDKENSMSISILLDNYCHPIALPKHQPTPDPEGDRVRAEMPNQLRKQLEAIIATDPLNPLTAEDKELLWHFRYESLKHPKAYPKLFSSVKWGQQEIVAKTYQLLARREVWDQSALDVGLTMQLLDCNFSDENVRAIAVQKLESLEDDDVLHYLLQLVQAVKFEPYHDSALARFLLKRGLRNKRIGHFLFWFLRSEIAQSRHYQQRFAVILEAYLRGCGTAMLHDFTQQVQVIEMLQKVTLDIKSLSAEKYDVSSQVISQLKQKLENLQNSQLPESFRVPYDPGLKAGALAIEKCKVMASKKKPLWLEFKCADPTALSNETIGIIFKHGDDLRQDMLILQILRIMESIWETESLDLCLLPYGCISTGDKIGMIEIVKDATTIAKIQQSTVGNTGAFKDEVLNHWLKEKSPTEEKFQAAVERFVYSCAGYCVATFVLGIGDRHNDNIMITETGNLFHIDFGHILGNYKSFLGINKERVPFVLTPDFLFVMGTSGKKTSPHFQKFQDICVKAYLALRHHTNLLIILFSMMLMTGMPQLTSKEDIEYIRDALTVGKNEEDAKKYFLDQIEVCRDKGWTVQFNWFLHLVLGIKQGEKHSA
Phosphatidylinositol 4,5-bisphosphate 3-kinase catalytic subunit alpha isoform, sequence (P42336 whole entry, canonical isoform): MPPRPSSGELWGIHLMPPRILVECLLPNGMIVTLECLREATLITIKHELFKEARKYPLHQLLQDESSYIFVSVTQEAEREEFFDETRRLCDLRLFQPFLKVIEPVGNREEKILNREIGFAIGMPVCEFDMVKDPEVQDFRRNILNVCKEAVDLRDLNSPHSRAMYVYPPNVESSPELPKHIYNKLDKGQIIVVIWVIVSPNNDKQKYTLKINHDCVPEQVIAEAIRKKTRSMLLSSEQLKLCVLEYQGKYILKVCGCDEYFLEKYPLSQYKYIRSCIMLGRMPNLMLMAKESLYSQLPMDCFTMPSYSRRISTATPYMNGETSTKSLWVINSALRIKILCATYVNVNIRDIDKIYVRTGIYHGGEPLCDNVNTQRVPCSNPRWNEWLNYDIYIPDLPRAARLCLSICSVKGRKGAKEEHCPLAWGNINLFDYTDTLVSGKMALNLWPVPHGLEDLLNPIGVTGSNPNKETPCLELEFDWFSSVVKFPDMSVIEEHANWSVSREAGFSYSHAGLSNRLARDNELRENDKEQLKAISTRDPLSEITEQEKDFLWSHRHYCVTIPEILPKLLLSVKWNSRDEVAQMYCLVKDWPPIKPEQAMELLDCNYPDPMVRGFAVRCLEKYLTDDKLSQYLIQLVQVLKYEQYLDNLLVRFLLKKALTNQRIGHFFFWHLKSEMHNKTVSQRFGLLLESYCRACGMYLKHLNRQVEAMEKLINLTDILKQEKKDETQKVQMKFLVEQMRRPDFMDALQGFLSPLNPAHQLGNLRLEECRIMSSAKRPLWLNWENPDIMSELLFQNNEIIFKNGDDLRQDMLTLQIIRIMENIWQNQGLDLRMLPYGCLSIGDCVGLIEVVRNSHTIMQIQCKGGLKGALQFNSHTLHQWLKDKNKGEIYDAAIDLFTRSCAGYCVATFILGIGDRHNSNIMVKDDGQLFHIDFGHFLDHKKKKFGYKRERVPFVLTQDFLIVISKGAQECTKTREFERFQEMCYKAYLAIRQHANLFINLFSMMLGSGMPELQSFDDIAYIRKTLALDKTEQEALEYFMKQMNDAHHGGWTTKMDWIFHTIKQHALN

Row | logD [1] | IC50 [2] [nM] | IC50 [3] [nM] | hepatocyte CLint [4] [µL/min/1e6 cells] | Papp A→B [5] [×10⁻⁶ cm/s] | AUC [6] [µM·h] | IC50 [7] [nM] | IC50 [8] [nM] | IC50 [9] [nM] | IC50 [10] [nM] | clearance [11] [mL/min/kg] | Vd [12] [L/kg] | bioavailability [13] [%] | fraction unbound [14] | hepatocyte CLint [15] [µL/min/1e6 cells] | Compound | Ratio IC50 (Homo sapiens)
1 | 3.6 | – | – | – | – | – | – | – | – | – | – | – | – | – | – | Cc1cc([C@@H](C)Nc2ccccc2)c2nc(N3CCOCC3)cc(=O)n2c1 | –
2 | 2.3 | 2.3 | 250 | 11 | 3.3 | – | – | – | – | – | – | – | – | – | – | CN1CCN(C(=O)c2cc([C@H]3CCCN3c3cc(F)cc(F)c3)c3oc(N4CCOCC4)cc(=O)c3c2)CC1 | –
3 | 2.7 | 1.2 | 150 | 17 | 33 | 2.4 | – | – | – | – | – | – | – | – | – | CN(C)C(=O)c1cc(C2CCCN2c2cc(F)cc(F)c2)c2oc(N3CCOCC3)cc(=O)c2c1 (racemic) | –
4 | 2.2 | 4.5 | 1200 | 8 | – | – | – | – | – | – | – | – | – | – | – | O=C(c1cc(C2CCCN2c2ccc(F)cc2)c2oc(N3CCOCC3)cc(=O)c2c1)N1CCOCC1 (single isomer, unassigned) | –
5 | – | – | 480 | 11 | – | 6 | – | – | – | – | – | – | – | – | – | CN(C)C(=O)c1cc(C2CCCN2c2ccccc2)c2oc(N3CCOCC3)cc(=O)c2c1 (racemic) | –
6 | 2.2 | 2.8 | 300 | 6 | 14 | 1.7 | 19 | 6.1 | 340 | 5.1 | 47 | 0.9 | 18 | 0.11 | 134 | O=C(c1cc([C@H]2CCCN2c2cccc(F)c2)c2oc(N3CCOCC3)cc(=O)c2c1)N1CCOCC1 | –
7 | 2.3 | 3 | 630 | < 3 | – | – | – | – | – | – | – | – | – | – | – | O=C(c1cc(C2CCCN2c2cc(F)cc(F)c2)c2oc(N3CCOCC3)cc(=O)c2c1)N1CCC(O)CC1 (racemic) | –
8 | 2 | 2 | 870 | 4 | 2.6 | 0.3 | – | – | – | – | – | – | – | – | – | CN(CCO)C(=O)c1cc(C2CCCN2c2cc(F)cc(F)c2)c2oc(N3CCOCC3)cc(=O)c2c1 (racemic) | –
9 | – | 3.4 | 180 | 14 | – | 1 | 24 | 6.7 | 330 | 8.2 | – | – | – | – | – | CN(C)C(=O)c1cc([C@H]2CCCN2c2ccc(F)cc2)c2oc(N3CCOCC3)cc(=O)c2c1 | 50
10 | 2.5 | 1.2 | 91 | 15 | – | – | – | – | – | – | – | – | – | – | – | CN(C)C(=O)c1cc([C@H]2CCCN2c2cccc(F)c2)c2oc(N3CCOCC3)cc(=O)c2c1 | –
